ChEMBL document CHEMBL4513216, “Probing the Open Global Health Chemical Diversity Library for Multistage-Active Starting Points for Next-Generation Antimalarials” (ACS Infect Dis, 2020)

Test: Toxicity liver stage against HepG2, at 10uM
Assay type: cell-based
Parameters: test concentration 10 uM, cell line HepG2-A16-CD81EGFP
Details: human, HepG2-A16-CD81EGFP cells; read-out: INHIBITION
Summary of the method: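 Uninfected HepG2-A16-CD81EGFP cells, 3 × 10^3 per well, 1536-well, plated on prespotted compound at 10 μM final, parasite-free screening media added to match infected plates; puromycin 10 μM positive, DMSO 0.5% negative; run in parallel with 48 h PbLuc assay at 37 °C, 5% CO2; viability by CellTiter-Glo luminescence, normalized to controls.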

Row | SMILES | cytotoxicity at 10 µM
1 | CC(=O)NCc1nnc2n1CCN(c1nc(C)nc3sccc13)CC2 | 15.5%
2 | Cc1nc(CNC(=O)NCCc2ccc(N(C)C)cc2)cs1 | -11.6%
3 | CC(Cn1cccn1)NCC(=O)N(C)Cc1ccsc1 (stereo not given) | -7.32%
4 | O=C(NCC(Cc1cccc(F)c1)N1CCCC1=O)c1ccc[nH]c1=O (stereo not given) | -2.42%
5 | CCCn1nc(C)c(CNC(=O)c2snnc2C)c1C | -15.5%
6 | CCN(CC)CCn1cc(NC2CCN(C(C)(C)C)CC2)cn1 | -6.53%
7 | CC(C)Cn1cc(NC(=O)N2CCCC2)cn1 | -5.28%
8 | CC1Oc2c(cccc2C(=O)N2CCCCCC2)NC1=O (stereo not given) | -6.81%
9 | COc1ccc(CN(C(=O)C2CCCO2)c2ccncc2)cc1 (stereo not given) | 1.86%
10 | CCn1cnnc1CNC(=O)N1CCN(c2ccccc2OC)CC1 | -6.02%
11 | CCn1cc(C(=O)N(C)Cc2c(F)cccc2Cl)cn1 | -4.66%
12 | CCN(CC)S(=O)(=O)c1ccc(C(=O)NC(C)(C#N)C2CC2)cc1 (stereo not given) | -5.77%
13 | COCCn1/c(=N\C(=O)CN(C)S(C)(=O)=O)sc2cc(Cl)ccc21 | -13.7%
14 | CC1=Nc2c(c(O)nn2C(C)C)C(c2cccnc2)S1 (stereo not given) | 2.93%
15 | COc1cccc(N2CC3(CCN(C(=O)NC(C)C)C3)CC2=O)c1 (stereo not given) | 3.52%
16 | CN1CCc2c(C#N)c(NCCc3ccccc3)n3cnnc3c2C1 | 12.4%
17 | O=C(NCc1ccc(CN2CCCC2)cc1)NCc1ccon1 | -0.145%
18 | COc1ccc(CN2CCCC2)cc1Oc1ccc(NC(C)=O)cc1 | -1.1%
19 | Cc1nn(C)c2nc(NCCOCCO)sc12 | -5%
20 | O=C(CCc1ccccc1Br)N1CC(S(=O)(=O)C2CCCCC2)C1 | -1.36%
21 | Cc1cnn(C2CN(Cc3ccc4c(c3)OCCO4)C2)c1 | 16.3%
22 | O=C(C1CCOC1)N1CCC2(CCCNC2)CC1 (stereo not given) | -1.74%

Row | SMILES | cytotoxicity at 10 µM
23 | Cc1csc([C@H]2C[C@@H]3CCN(C(=O)c4cnccn4)C[C@H]3O2)n1 | 1.07%
24 | Cc1nnc(CN2CCN(C)C3(CCC(=O)N(CCO)CC3)C2)s1 (stereo not given) | -14.9%
25 | Cc1nc(C#N)c(N2CCC(c3nc(-c4ccc(F)cc4)no3)CC2)o1 | 3.86%
26 | Cc1nnc(N(CCC#N)CCC#N)s1 | -0.402%
27 | Cc1ccc(C)c(CN(C)Cc2nnc3ccccn23)c1 | -10.5%
28 | CCC(CNC1CCN(C(=O)N(C)C)CC1)Oc1ccccc1C (stereo not given) | 3.98%
29 | CCc1ccc(C(=O)N2CCCC2c2nnc3n2CCCCC3)o1 (stereo not given) | 10.9%
30 | Cc1nc(-c2c(C)noc2C)cc(C2CCN(S(=O)(=O)N(C)C)CC2)n1 | 4.62%
31 | O=C(c1ccc(S(=O)(=O)NCc2ccon2)cc1)N1CCOCC1 | 3.08%
32 | COc1cc2nc(C)n(CC(=O)NCCCO)c(=O)c2cc1OC | -0.869%
33 | O=C(NC[C@]12COC[C@H]1CN(Cc1cccs1)C2)c1ccsc1 | -0.629%
34 | Cc1nnc(NCc2ccc(SC(F)F)cc2)o1 | 6.48%
35 | Cc1noc(C)c1CS(=O)(=O)C(C)C(=O)N(C)c1ccccc1 (stereo not given) | -1.58%
36 | CCCS(=O)(=O)N1C[C@@H](Oc2ccccn2)[C@H]2OCCC[C@H]21 | 0.516%
37 | Cc1cnc(CNC(=O)[C@@]23CCO[C@@H]2CCN(c2ncccn2)C3)cn1 | -100%
38 | CCOc1cc(Cl)c(CN2CCC3(CCCNC3=O)C2)cc1OC (stereo not given) | 10.6%
39 | CS(=O)(=O)CC(=O)N1C[C@H]2CCC[C@@]2(COCc2ccccn2)C1 | 4.35%
40 | Cn1ccnc1CN(CCCO)C1CCCc2ccccc21 (stereo not given) | -6.91%
41 | CCC1CN(C(=O)COc2ccc(NC(C)=O)cc2)CCO1 (stereo not given) | -9.4%
42 | Cc1ccccc1C(C)N(C)Cc1nc2c(cnn2C)c(=O)[nH]1 (stereo not given) | -6.69%
43 | Cc1cc(C)cc(OCCC(=O)N2CCOCC2c2ncon2)c1 (stereo not given) | -8.72%
44 | COc1ccccc1N1CCN(C(=O)Cn2nccc2C)CC1(C)C | 11.8%

Row | SMILES | cytotoxicity at 10 µM
45 | O=C(NCC1CCS(=O)(=O)C1)c1cccc(CN2CCCC2)c1 (stereo not given) | -0.986%
46 | CN1CCN(c2cc(CNC(=O)c3cccnc3O)ccn2)CC1 | -5.42%
47 | N#CC1CCN(C(=O)NCCc2ccc(Cl)s2)CC1 | -16.1%
48 | c1cnc(NC2COC3(CCN(Cc4cccs4)CC3)C2)nc1 (stereo not given) | 0.603%
49 | COC(=O)COc1cccc(NS(=O)(=O)c2cc(C(=O)O)cs2)c1 | -5.25%
50 | COc1ccc(CC(=O)N2CCCC2c2nc(C)c(C)c(O)n2)cc1 (stereo not given) | -17.7%
51 | COc1ccc(-c2cnc(NC(C)=O)[nH]2)cc1 | -0.825%
52 | Cc1cc(N2CCN(Cc3ccccc3)CC(O)C2)nc(N)n1 (stereo not given) | 1.06%
53 | CCN(CC(=O)Nc1cc(Cl)ccc1C)C(=O)c1ccncc1 | -1.73%
54 | CC(NC(=O)NCCCn1cncn1)c1ccc(C(F)(F)F)cc1 (stereo not given) | -7.1%
55 | CCCS(=O)(=O)c1ncc(CN2CCC(CO)CC2)n1CC1CCCO1 (stereo not given) | 7%
56 | CCCOc1ccccc1NCC(=O)Nc1ccc(CC)cc1 | 6.37%
57 | COc1ccc(NC(=O)C(C)(C)C)cc1OCc1cccnc1 | -41.1%
58 | CSC(C)(C)CNC(=O)Nc1cccc(-c2nccn2C)c1 | -3.13%
59 | COC(=O)CSCc1noc(-c2ccc(Cl)cc2)n1 | 1.94%
60 | O=C(Cc1ccc(F)cc1)N1CCCC(c2n[nH]c3nccnc23)C1 (stereo not given) | 4.59%
61 | CCC(Nc1ccc(CCN2CCOCC2)cc1)C(N)=O (stereo not given) | 4.42%
62 | COCCN1C[C@@H]2CN(c3ncc(F)cn3)C[C@@H]2C1=O | 9.49%
63 | Cc1ccc(C)c(C(=O)N2CCOC(CCN(C)C)C2)c1 (stereo not given) | -0.63%
64 | COC(=O)C1CCCN1C(=O)c1ccc(-n2nc(C)cc2C)cc1 (stereo not given) | -10.5%
65 | CC(=O)N1CCC(C(=O)NCCN2CCCC(C)C2)CC1 (stereo not given) | 10.7%
66 | O=C(CCOc1cccc(Cl)c1)N1CCN(c2cnccn2)CC1 | -0.284%

Row | SMILES | cytotoxicity at 10 µM
67 | CCCN1CCC2(C1)c1ccccc1S(=O)(=O)N2C (stereo not given) | 9.04%
68 | Cc1ccc(-c2nc(CN3CCn4c(C)nnc4C3)cs2)o1 | -19.2%
69 | CCN(CC)S(=O)(=O)NCc1ccc(-c2ccc(C(N)=O)c(C)n2)cc1 | 2.77%
70 | COCC(O)CN(C)C(=O)NC1CCN(S(C)(=O)=O)CC1 (stereo not given) | -0.778%
71 | Cc1cc(CNC(=O)CCc2c(C)nc3cc(O)nn3c2C)no1 | -3.27%
72 | Cc1ccc(C(CNCc2c[nH]nc2C)N(C)C)cc1 (stereo not given) | 8.42%
73 | COc1cc(N2C[C@@H]3COC[C@]3(C(=O)NC3CC(F)(F)C3)C2)ncn1 | 14.7%
74 | NC(=O)c1csc(N2C[C@@H](CN3CCOCC3)[C@@H](CO)C2)n1 | 2.97%
75 | CCOC(=O)Cn1c(=O)nc(N)c2c(-c3ccc(OC)cc3)csc21 | -33.2%
76 | Cc1ccc2nc(C3CCCN3Cc3cccc(CCN)c3)[nH]c2c1 (stereo not given) | -7.01%
77 | COC(=O)Cc1cccc(NC(=O)Cc2ccon2)c1 | -2.93%
78 | COCCN1C(=O)[C@]2(CC[C@@H]3CN(S(=O)(=O)CC(C)C)C[C@@H]32)N=C1C | -69.3%
79 | Cn1cc(CN2C[C@H](N3CCOCC3)[C@@H]3OCCC[C@@H]32)cn1 | 5.02%
80 | CN1CCCC1c1nccnc1-c1ccc(C(=O)O)cc1 (stereo not given) | 11%
81 | CC(=O)N1CCC(N2CCN3C(=O)N(Cc4ccccn4)C[C@H]3C2)CC1 | 2.26%
82 | Cc1cccc(CN2C[C@@H]3CN(C(=O)[C@H]4CCCO4)C[C@@H]3C2=O)c1 | 9.95%
83 | CCOc1cccc(CCNC(=O)Cc2ccn[nH]2)n1 | -27.2%
84 | CC(C)c1noc(CS(=O)(=O)CC(=O)NCCOc2ccccc2)n1 | -10%
85 | COc1ccc2oc(-c3cn(C)nc3C)c(O)c(=O)c2c1 | 9.96%
86 | Cc1noc(C)c1S(=O)(=O)N(C)Cc1nn(C)c(Cl)c1Cl | -6.01%
87 | COC1CCN(C(=O)c2cc(-c3ccc(Cl)cc3)on2)CC1 | -0.885%
88 | CCN(Cc1nc(COC)no1)Cc1cccnc1NC | -43.7%

Row | SMILES | cytotoxicity at 10 µM
89 | CC(C)NC(=O)C1CN(C(=O)CCc2ccccc2)CC12CCOCC2 (stereo not given) | -3%
90 | COc1ccccc1NC(=O)CC(C)NCCc1sc(C)nc1C (stereo not given) | 4.82%
91 | CSCC(=O)N(Cc1ccccn1)Cc1ccccc1C | 7.79%
92 | CC(C)(O)CN1CCN(C(=O)COCC2CC2)CC1 | -9.17%
93 | O=C1CC2(CCSC2)C(=O)N1Cc1ncc(-c2cccc(F)c2)o1 (stereo not given) | 10.3%
94 | CCn1cnnc1CNC(=O)c1ccc(Br)cc1F | -18.2%
95 | COc1ccc2oc(C(C)NC(=O)NCc3noc(C)n3)c(C)c2c1 (stereo not given) | 5.08%
96 | CC(=O)N[C@@H]1CN(C(=O)c2csc(C(C)C)n2)C[C@H]1C(C)C | -6.71%
97 | CC(=O)N1N=C(c2ccncc2)OC1C(=O)N(C)CCc1ccccc1 (stereo not given) | 12.9%
98 | Cc1ccsc1-c1nccn1CCN1CCCCC1CO (stereo not given) | -8.11%
99 | c1cn(Cc2ccc(N3CCCN(C4CCCC4)CC3)nc2)cn1 | 12%
100 | Cc1cc(NC(=O)CO)nn1-c1ccc(Cl)cc1Cl | -142%
101 | OCCc1cn(CC2CCCN(Cc3nccs3)C2)nn1 (stereo not given) | -6.51%
102 | CN(Cc1cccc(-n2cccn2)c1)C(=O)c1cccc(N(C)C)c1 | -0.809%
103 | CN1CCN([C@@H]2CN(C(=O)CCOc3ccccc3)C[C@H]2O)CC1 | 1.17%
104 | CC1CCN(c2nc3cn(-c4ccc(F)cc4)c(=O)c-3c[nH]2)CC1 | 3.47%
105 | Cc1nc[nH]c1CN1CCC(C2CCN(CCc3ccccc3)C2)CC1 (stereo not given) | -3.52%
106 | O=S(=O)(Nc1ccon1)c1cc(Cl)cc2c1OCC2 | 5.81%
107 | CNc1cc(-c2cccc(CN)c2)c2cc[nH]c2n1 | -3.23%
108 | Cc1cc(C)cc(CNC(C)c2c(C)nn(C)c2C)c1 (stereo not given) | 5.14%
109 | Cn1cc(N2CC3(CCN(CC4CC4)CC3)OCC2=O)cn1 | -6.86%
110 | CCN(CCC(F)(F)F)C(=O)Nc1cccc(N2CCOCC2)c1 | -8.02%
